Test results taken from ChEMBL document CHEMBL1146034, “Synthesis, DNA affinity, and antiprotozoal activity of linear dications: Terphenyl diamidines and analogues” (J Med Chem, 2006).
pIC50: −log10 of the molar value. Calls of active or inactive are those of the source. No cut-off for these calls is given here.

Key:
[1] = tested on: Plasmodium falciparum; assay: Antiprotozoal activity against Plasmodium falciparum K1; assay type: functional, organism-based
How it was run: (§1)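 Run in vitro against T. b. rhodesiense strain STIB900 or P. falciparum strain K1. Values are from duplicate determinations.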

[2] = tested on: L6; assay: Cytotoxicity against rat L6 cells; assay type: functional, cell-based
[3] = Half life in B6C3F1 mouse liver microsome; assay type: ADME; conditions: liver microsomes
How it was run: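 Pooled male B6C3F1 mouse liver microsomes (0.5 mg/mL protein) in 100 mM phosphate pH 7.4 with 5 mM MgCl2 and 0.5% DMSO, run in duplicate. After 3 min preincubation at 37 °C, 2 mM NADPH started the reaction. Acetonitrile quench at 0–30 min, then LC-MS/MS (positive MRM). t1/2 = 0.693/slope of ln % parent remaining versus time.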

[4] = tested on: Trypanosoma brucei rhodesiense; assay: Antiprotozoal activity against Trypanosoma brucei rhodesiense STIB900; assay type: functional, organism-based; how it was run: as §1
[5] = tested on: Mus musculus; assay: Antiprotozoal activity in mouse infected with Trypanosoma brucei rhodesiense STIB900 measured as average days of survival at 25 mg/kg, po; assay type: functional
How it was run: (§2)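 Acute STIB900 mouse model. Dosing ran for 4 days, given ip or po. The read-out was average days of survival post infection. Mice surviving 60 days parasite-free were scored as cures. Untreated infected mice served as controls.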

[6] = tested on: Mus musculus; assay: Antiprotozoal activity in mouse infected with Trypanosoma brucei rhodesiense STIB900 measured as survival upto 60 days at 25 mg/kg, po; assay type: functional, organism-based; parameters: dose 25 mg/kg
How it was run: (§3)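 Acute mouse model of T. b. rhodesiense STIB900 infection. Compound was given for 4 days, either intraperitoneally or orally, at the stated dose, with untreated infected controls. Read-outs were the number of mice alive and parasite-free at 60 days and the average days of survival.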

[7] = tested on: Mus musculus; assay: Antiprotozoal activity in mouse infected with Trypanosoma brucei rhodesiense STIB900 measured as average days of survival at 5 mg/kg, ip; assay type: functional; conditions: route intraperitoneal; how it was run: as §2
[8] = tested on: Mus musculus; assay: Antiprotozoal activity in mouse infected with Trypanosoma brucei rhodesiense STIB900 measured as average days of survival at 20 mg/kg, ip; assay type: functional; conditions: route intraperitoneal; how it was run: as §2
[9] = tested on: Mus musculus; assay: Antiprotozoal activity in mouse infected with Trypanosoma brucei rhodesiense STIB900 measured as survival upto 60 days at 20 mg/kg, ip; assay type: functional, organism-based; parameters: dose 20 mg/kg; how it was run: as §3
[10] = tested on: Mus musculus; assay: Antiprotozoal activity in mouse infected with Trypanosoma brucei rhodesiense STIB900 measured as survival upto 60 days at 5 mg/kg, ip; assay type: functional, organism-based; parameters: dose 5 mg/kg; how it was run: as §3
[11] = tested on: Mus musculus; assay: Antiprotozoal activity in mouse infected with Trypanosoma brucei rhodesiense STIB900 measured as average days of survival at 100 mg/kg, po; assay type: organism-based; parameters: dose 100 mg/kg, route oral; conditions: in vivo; how it was run: as §2
[12] = tested on: Mus musculus; assay: Antiprotozoal activity in mouse infected with Trypanosoma brucei rhodesiense STIB900 measured as survival upto 60 days at 100 mg/kg, po; assay type: functional, organism-based; parameters: dose 100 mg/kg; how it was run: as §3

SMILES | pIC50 [1] | pIC50 [2] | half-life [3] [h] | pIC50 [4] | Survival [5] [days] | Activity [6] | Survival [7] [days] | Survival [8] [days] | Activity [9] | Activity [10] | Survival [11] [days] | Activity [12]
CONC(=N)c1ccc(-c2ccc(-c3ccc(C(=N)NOC)cn3)cc2)nc1 | 5.92 | < 3.80 | > 1.5 | 4.08 | 12 | inactive | – | – | – | – | – | –
CO/N=C(\N)c1ccc(-c2ccc(-c3ccc(C(=N)NOC)cc3)cc2)o1 | 5.80 | < 3.69 | – | 4.62 | 6.25 | inactive | – | – | – | – | – | –
N=C(N)c1ccc(-c2ccc(-c3ccc(C(=N)N)cc3)nc2)cc1 | 8.00 | – | – | 8.70 | – | – | >42 | >60 | Active | – | – | –
N=C(N)c1ccc(-c2ccc(-c3ccc(C(=N)N)cc3)o2)cc1 [FURAMIDINE] | – | – | – | – | – | – | 35.5 | >52.5 | inactive | inactive | – | –
N=C(NO)c1ccc(-c2ccc(-c3ccc(/C(N)=N\O)cc3)cc2F)cc1 | 6.03 | 4.54 | – | – | 22.25 | inactive | – | – | – | – | – | –
CON=C(N)c1ccc(-c2ccc(-c3ccc(C(N)=NOC)cc3)cc2)cc1 | – | – | > 1.5 | – | – | – | – | – | – | – | 20.75 | –
N=C(N)c1ccc(-c2ccc(-c3ccc(C(=N)N)cc3)c(F)c2)cc1 | 9.00 | – | – | 8.70 | – | – | >51.75 | – | – | inactive | – | –
N=C(N)c1ccc(OCCCCCOc2ccc(C(=N)N)cc2)cc1 [PENTAMIDINE] | – | – | – | – | – | – | – | >42.75 | inactive | – | – | –
N=C(NO)c1ccc(-c2ccc(-c3ccc(/C(N)=N\O)cc3)cc2C(F)(F)F)cc1 | 5.51 | 4.88 | – | 4.52 | 9 | inactive | – | – | – | – | – | –
N=C(NO)c1ccc(-c2ccc(-c3ccc(/C(N)=N\O)cc3)cc2)cc1 | < 4.93 | < 3.68 | – | 4.64 | – | – | – | – | – | – | 24.75 | inactive
COc1cc(-c2ccc(C(=N)N)cc2)c(OC)cc1-c1ccc(C(=N)N)cc1 | 7.43 | < 4.00 | – | 7.82 | – | – | >51.75 | – | – | – | – | –
N=C(N)c1ccc(-c2ccc(-c3ccc(C(=N)N)cn3)cc2)nc1 | 8.00 | – | – | 7.33 | – | – | >60 | – | – | – | – | –
N=C(NO)c1ccc(-c2ccc(-c3ccc(/C(N)=N\O)cc3)nc2)cc1 | 5.12 | < 3.74 | – | 5.03 | – | – | – | – | – | – | > 35.75 | –
N=C(N)c1ccc(-c2ccc(-c3ccc(C(=N)N)cc3)cc2)cc1 | 9.00 | – | – | 8.30 | – | – | – | >47.75 | – | – | – | –
N=C(N)c1ccc(-c2ccc(-c3ccc(C(=N)N)o3)cn2)cc1 | 8.00 | 4.51 | – | 8.70 | – | – | >41.75 | >53.5 | – | – | – | –
CONC(=N)c1ccc(-c2ccc(-c3ccc(C(=N)NOC)cc3)o2)cc1 [PAFURAMIDINE] | – | – | < 0.25 | – | >60 | – | – | – | – | – | – | –
N=C(N)c1ccc(-c2ccc(-c3ccc(C(=N)N)cc3)c(C(F)(F)F)c2)cc1 | 7.82 | 5.03 | – | 7.32 | – | – | 17.25 | – | – | inactive | – | –
CONC(=N)c1ccc(-c2cnc(-c3ccc(C(=N)NOC)cc3)nc2)cc1 | 5.24 | < 3.75 | > 1.5 | 4.31 | 12.5 | inactive | – | – | – | – | – | –
CONC(=N)c1ccc(-c2ccc(-c3ccc(C(=N)NOC)cc3)c(F)c2)cc1 | 5.38 | 5.07 | > 1.5 | 4.29 | 37.25 | inactive | – | – | – | – | – | –
N=C(N)c1ccc(-c2ccc(-c3ccc(C(=N)N)o3)cc2)cc1 | 9.00 | 4.25 | – | 8.30 | – | – | – | 21.25 | inactive | – | – | –
CONC(=N)c1ccc(-c2ccc(-c3ccc(C(=N)NOC)cc3)c(C(F)(F)F)c2)cc1 | 5.42 | 4.37 | – | 4.43 | 7.25 | inactive | – | – | – | – | – | –
N=C(N)c1ccc(-c2cnc(-c3ccc(C(=N)N)cc3)nc2)cc1 | 9.30 | – | – | – | – | – | 23.5 | – | – | inactive | – | –
CO/N=C(/N)c1ccc(-c2ccc(-c3ccc(C(=N)NOC)cc3)nc2)cc1 | 5.49 | < 3.78 | 0.917 | 4.46 | >42.75 | inactive | – | – | – | – | – | –
N=C(NO)c1ccc(-c2ccc(-c3ccc(/C(N)=N/O)cc3)cc2)o1 | 5.18 | – | – | 4.17 | 16 | inactive | – | – | – | – | – | –
CONC(=N)c1ccc(-c2ccc(-c3ccc(C(=N)NOC)cc3)cc2)cc1 | 6.43 | 3.93 | – | 4.86 | – | – | – | – | – | – | – | inactive
